# Results pooled from the literature.
# Protocols differ between the studies behind these lines. pIC50: −log10 of the molar value.
# RPS6KA3: Ribosomal protein S6 kinase alpha-3 (RPS6KA3, Homo sapiens, UniProt P51812)
# PTPN11: Tyrosine-protein phosphatase non-receptor type 11 (PTPN11, Homo sapiens, UniProt Q06124)
# DRD1: D(1A) dopamine receptor (DRD1, Homo sapiens, UniProt P21728)
# SIRT3: NAD-dependent protein deacetylase sirtuin-3, mitochondrial (SIRT3, Homo sapiens, UniProt Q9NTG7)
# CYP2B6: Cytochrome P450 2B6 (CYP2B6, Homo sapiens, UniProt P20813)
# BCHE: Cholinesterase (BCHE, Equus caballus, UniProt P81908)
# PTGS1: Prostaglandin G/H synthase 1 (PTGS1, Ovis aries, UniProt P05979)
Compound,target,assay,system,conditions,pIC50
CN1CCN(c2ccc(Nc3ncc4cc(C#N)c(=O)n(C5CCCC5)c4n3)cc2)CC1,RPS6KA3,"enzyme activity, inhibitor",,,6.42
O=C(O)C(=O)CC(=O)c1cccc(N(Cc2ccccc2)Cc2ccccc2)c1,PTPN11,"enzyme activity, inhibitor, absorbance",,pH 7,4.07
CCN(CC)c1ccc(C=O)cc1,"Aldehyde dehydrogenase, dimeric NADP-preferring (ALDH3A1, Homo sapiens, UniProt P30838)","enzyme activity, inhibitor, absorbance",,,4.82
CC(C)(C)n1nc(-c2cnc3cc(OC4CC4)ccc3c2)c(C(N)=O)c1N,"Calcium/calmodulin-dependent protein kinase type 1D (CAMK1D, Homo sapiens, UniProt Q8IU85)",cell-free assay,,,< 5.00
CSc1ccc(/C=C2/C(C)=C(CC(=O)O)c3cc(F)ccc32)cc1,"cGMP-inhibited 3',5'-cyclic phosphodiesterase 3B (PDE3B, Homo sapiens, UniProt Q13370)","enzyme activity, inhibitor",,,< 4.00
CN(CCCCNC(=O)c1cc2ccccc2[nH]1)[C@@H]1Cc2cccc3[nH]c(=O)n(c23)C1,DRD1,"ligand displacement, radioligand",,,< 5.04
O=Cc1ccc2[nH]ncc2c1,RPS6KA3,"enzyme activity, inhibitor",,,~3.46
CCCOc1c(O)cc(Br)c2c1CN1CCc3cc(OCC(F)F)c(O)cc3[C@@H]1C2,DRD1,"cAMP, antagonist, TR-FRET",,,6.73
Cc1cc(Nc2cc(CN3CCOCC3)c3nc(C)c(Cc4ccc(Cl)cc4F)n3n2)n[nH]1,"Mitogen-activated protein kinase kinase kinase 9 (MAP3K9, Homo sapiens, UniProt P80192)","enzyme activity, inhibitor, TR-FRET",,,6.52
O=C(NCCc1ccc(OP(=O)(O)O)c(OP(=O)(O)O)c1)OCC1c2ccccc2-c2ccccc21,"Signal transducer and activator of transcription 5A, SH2 (Homo sapiens, UniProt P42229)","ligand displacement, FP",,,4.49
C[C@@H]1Cc2ccccc2N1C(=O)NCCCCN(C)[C@@H]1Cc2cccc3[nH]c(=O)n(c23)C1,DRD1,"ligand displacement, radioligand",,,< 5.00
CC(NC(=O)c1ccccc1/N=C/c1c(O)ccc2ccccc12)c1ccccc1 (centres unmarked),SIRT3,"enzyme activity, inhibitor, HPLC",,,3.82
Cc1c(Br)cc(NC(=O)NS(=O)(=O)O)cc1Br,"Tyrosine-protein phosphatase non-receptor type 9 (PTPN9, Homo sapiens, UniProt P43378)","enzyme activity, inhibitor, absorbance",,,< 5.00
CC(=O)N1C[C@@H](CCN2CCC(c3c[nH]c4ccccc34)CC2)c2ccccc21,"Sodium-dependent serotonin transporter (SLC6A4, Homo sapiens, UniProt P31645)","ligand displacement, radioligand",,cell membranes,6.74
Cc1ccc(NC(=O)c2ccc(C)c(C(F)(F)F)c2)cc1C#Cc1nn(C2CCC(O)CC2)c2ncnc(N)c12 (centres unmarked),"BDNF/NT-3 growth factors receptor (NTRK2, Homo sapiens, UniProt Q16620)","enzyme activity, inhibitor, radiometric",,,6.05
C=C(NC(=O)[C@H](CCCCNC(=S)CCCCCCCCCCCCC)NS(C)(=O)=O)C(=O)N[C@@H](CCCNC(=N)N)C(N)=O,SIRT3,"enzyme activity, inhibitor",,,5.43
O=C(NO)c1ccc(CN(c2cnccn2)c2cnccn2)cc1,SIRT3,"enzyme activity, inhibitor, fluorescence",,,< 5.00
CNC(=O)c1cc(Oc2ccc(NC(=O)Nc3cc(C(C)(C)C)nn3-c3ccc4ncccc4c3)c(F)c2)ccn1,"Mitogen-activated protein kinase kinase kinase 20 (MAP3K20, Homo sapiens, UniProt Q9NYL2)","enzyme activity, inhibitor, mass spectrometry",,,7.92
CCc1cc(/C(C)=N/OCc2ccc(C3CCCCC3)c(C(F)(F)F)c2)ccc1CN1CC(C(=O)O)C1,CYP2B6,"enzyme activity, inhibitor","human, liver microsomes",20 min,< 6.22
c1ccc(CNc2ccnc(N3CCNCC3)n2)cc1,BCHE,"enzyme activity, inhibitor",,,< 4.00
CN(C)CC#Cc1ccc2[nH]c3c(c2c1)-c1nc(N)ncc1CCC3,"Dual specificity mitogen-activated protein kinase kinase 2 (MAP2K2, Homo sapiens, UniProt P36507)","enzyme activity, inhibitor, radiometric",,,< 5.00
COc1ccc2c(c1OCc1ccc(OC(F)(F)F)cc1)C[C@@H](C(=O)O)N(c1nc3ccc(F)cc3o1)C2,"Type-2 angiotensin II receptor (AGTR2, Homo sapiens, UniProt P50052)","cell-free assay, TR-FRET",,,6.80
CC1=C[C@@]2(C[C@H](C)[C@H]3CC=C(C)[C@@H](O[C@@H]4O[C@H](CO)[C@@H](O)[C@H](O)[C@H]4O)[C@@H]3O2)OC1=O,PTPN11,"enzyme activity, inhibitor",,,4.04
Cc1ccn2c(Nc3ccccc3)c(-c3ccc(S(C)(=O)=O)cc3)nc2c1,PTGS1,"enzyme activity, inhibitor, fluorescence",,,4.26
C=CC(=O)Nc1cc(Nc2nccc(Nc3cc(Cl)c(F)cc3C(C)(C)O)n2)c(OC)cc1N1CC[C@@H](N(C)C)C1,CYP2B6,"enzyme activity, inhibitor","human, liver microsomes",,< 4.52
N[C@@H](Cc1ccccc1)C(=O)N[C@@H](CC(=O)O)C(=O)N[C@@H](Cc1ccccc1)C(=O)O,PTPN11,"enzyme activity, inhibitor, absorbance",,pH 7.4,4.01
Cc1ccc(Nc2c(-c3ccc(S(C)(=O)=O)cc3)nc3cc(C)ccn23)cc1,PTGS1,"enzyme activity, inhibitor, fluorescence",,,4.47
Cc1cc2c(F)c(Oc3ncnn4cc(OC[C@@H](C)O)c(C)c34)ccc2[nH]1,CYP2B6,"enzyme activity, inhibitor, fluorescence",,15 min,5.23
C=C(NC(=O)[C@H](CCCCNC(=S)NCCCCCCCCCCCC)NS(C)(=O)=O)C(=O)N[C@@H](CCCNC(=N)N)C(N)=O,SIRT3,"enzyme activity, inhibitor",,,5.54
OCCN1CCN(c2nccc(NCc3ccccc3)n2)CC1,BCHE,"enzyme activity, inhibitor",,,< 4.00
CCN(CC)CCCC[C@H](NC(=O)[C@H](CC(C)C)NC(=O)[C@H](C)NC(=O)[C@H](Cc1ccccc1)NC(=O)c1ccc(C(C)(C)C)cc1)C(=O)N[C@@H](CO)C(=O)OC,"Chromobox protein homolog 8 (Homo sapiens, UniProt Q9HC52)","ligand displacement, TR-FRET",,,6.25
O=S1(=O)CCN(c2nccc(NCc3ccccc3)n2)CC1,BCHE,"enzyme activity, inhibitor",,,< 4.00
O=C1Nc2ccc(I)cc2/C1=C/c1cc(Br)c(O)c(Br)c1,"Ribosomal protein S6 kinase alpha-3, N-terminal kinase domain (RPS6KA3, Homo sapiens, UniProt P51812)","enzyme activity, inhibitor, FP",,,6.00
CC(=O)N1CCN(c2nccc(NCc3ccccc3)n2)CC1,BCHE,"enzyme activity, inhibitor",,,< 4.00
CCCC[C@H](NC(=O)[C@H](C)c1c(C)[nH]c2ccc(O)cc12)c1ncc(-c2cc3ccccc3nc2OC)[nH]1,"Prostaglandin E2 receptor EP1 subtype (PTGER1, Homo sapiens, UniProt P34995)",enzyme activity,,,5.57
